Assay results as given in ChEMBL document CHEMBL2346604, “Synthesis of nordihydroguaiaretic acid derivatives and their bioactivities on S. pombe and K562 cell lines” (Eur J Med Chem, 2013).
Values after ≈ are worked out from the molar mass of the structure shown. Active and inactive are the calls of the source. The calls are words filed in the database; no cut-off is given here.

What was measured:
[1] = test system: K562; assay: Inhibition of growth metabolism of human K562 cells assessed as growth rate constant at 4 mg/L at 37 degC by TAM air microcalorimetry; assay type: functional
Method in brief: (§1)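 K562 cells in supplemented RPMI 1640 (10% FBS) seeded at 1×10⁶ cells/mL with compound at graded concentrations. Heat flow recorded in real time in an eight-channel isothermal microcalorimeter (TAM Air). Rate constant k derived from thermogenic growth curves. Inhibition ratio I = (k0 − kc)/k0 × 100% relative to untreated cells, and IC50 is the concentration at I = 50%. Mean ± S.D., n = 3.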

[2] = test system: K562; assay: Induction of apoptosis in human K562 cells assessed as mitochondrial transmembrane potential at 4 mg/L after 18 hrs by Rh123 staining based fluorescence spectrophotometer analysis (reference value: 788.8 +/-1.0%); assay type: functional
[3] = test system: Schizosaccharomyces pombe; assay: Inhibition of growth metabolism of Schizosaccharomyces pombe ACCC 20047 assessed as growth rate constant at 40 mg/L at 32 degC by TAM air microcalorimetry; assay type: functional
Method in brief: (§2)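 Cells seeded at 1×10⁶ cells/mL with compound at a range of concentrations. Heat output recorded continuously in a TAM Air isothermal microcalorimeter. Growth rate constant k taken from power-time curves. I = (k0 − kc)/k0 × 100%, and IC50 is the concentration giving I = 50%. n = 3.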

[4] = test system: K562; assay: Inhibition of growth metabolism of human K562 cells assessed as growth rate constant at 3 mg/L at 37 degC by TAM air microcalorimetry; assay type: functional; method in brief: as §1
[5] = test system: K562; assay: Inhibitive ratio of growth metabolism of human K562 cells at 4 mg/L at 37 degC by TAM air microcalorimetry (reference value: 0%); assay type: functional; method in brief: as §1
[6] = test system: K562; assay: Induction of apoptosis in human K562 cells assessed as mitochondrial transmembrane potential at 4 mg/L after 24 hrs by Rh123 staining based fluorescence spectrophotometer analysis (reference value: 277.9 +/-1.4%); assay type: functional
[7] = test system: Schizosaccharomyces pombe; assay: Inhibition of growth metabolism of Schizosaccharomyces pombe ACCC 20047 assessed as growth rate constant at 320 mg/L at 32 degC by TAM air microcalorimetry; assay type: functional; method in brief: as §2
[8] = test system: Schizosaccharomyces pombe; assay: Inhibitive ratio of growth metabolism of Schizosaccharomyces pombe ACCC 20047 at 40 mg/L at 32 degC by TAM air microcalorimetry (reference value: 0%); assay type: functional; method in brief: as §2
[9] = test system: K562; assay: Inhibitive ratio of growth metabolism of human K562 cells at 8 mg/L at 37 degC by TAM air microcalorimetry (reference value: 0%); assay type: functional; method in brief: as §1
[10] = test system: K562; assay: Inhibition of growth metabolism of human K562 cells assessed as growth rate constant at 2 mg/L at 37 degC by TAM air microcalorimetry; assay type: functional; method in brief: as §1
[11] = test system: Schizosaccharomyces pombe; assay: Inhibition of growth metabolism of Schizosaccharomyces pombe ACCC 20047 at 32 degC by TAM air microcalorimetry; assay type: functional, organism-based; method in brief: as §2
[12] = test system: Schizosaccharomyces pombe; assay: Inhibition of growth metabolism of Schizosaccharomyces pombe ACCC 20047 assessed as growth rate constant at 80 mg/L at 32 degC by TAM air microcalorimetry; assay type: functional; method in brief: as §2
[13] = test system: Schizosaccharomyces pombe; assay: Inhibition of growth metabolism of Schizosaccharomyces pombe ACCC 20047 assessed as growth rate constant at 380 mg/L at 32 degC by TAM air microcalorimetry; assay type: functional; method in brief: as §2
[14] = test system: Schizosaccharomyces pombe; assay: Inhibition of growth metabolism of Schizosaccharomyces pombe ACCC 20047 assessed as growth rate constant at 240 mg/L at 32 degC by TAM air microcalorimetry; assay type: functional; method in brief: as §2
[15] = test system: K562; assay: Induction of apoptosis in human K562 cells assessed as mitochondrial transmembrane potential at 6 mg/L after 12 hrs by Rh123 staining based fluorescence spectrophotometer analysis (reference value: 668.2 +/-0.8%); assay type: functional
[16] = test system: K562; assay: Inhibition of growth metabolism of human K562 cells assessed as growth rate constant at 5 mg/L at 37 degC by TAM air microcalorimetry; assay type: functional; method in brief: as §1
[17] = test system: K562; assay: Induction of apoptosis in human K562 cells assessed as mitochondrial transmembrane potential at 6 mg/L after 18 hrs by Rh123 staining based fluorescence spectrophotometer analysis (reference value: 788.8 +/-1.0%); assay type: functional
[18] = test system: K562; assay: Inhibition of growth metabolism of human K562 cells at 37 degC by TAM air microcalorimetry; assay type: functional, cell-based; method in brief: as §1
[19] = test system: K562; assay: Inhibitive ratio of growth metabolism of human K562 cells at 3 mg/L at 37 degC by TAM air microcalorimetry (reference value: 0%); assay type: functional; method in brief: as §1
[20] = test system: K562; assay: Inhibition of growth metabolism of human K562 cells assessed as growth rate constant at 8 mg/L at 37 degC by TAM air microcalorimetry; assay type: functional; method in brief: as §1
[21] = test system: Schizosaccharomyces pombe; assay: Inhibitive ratio of growth metabolism of Schizosaccharomyces pombe ACCC 20047 at 380 mg/L at 32 degC by TAM air microcalorimetry (reference value: 0%); assay type: functional; method in brief: as §2
[22] = test system: K562; assay: Inhibitive ratio of growth metabolism of human K562 cells at 5 mg/L at 37 degC by TAM air microcalorimetry (reference value: 0%); assay type: functional; method in brief: as §1
[23] = test system: Schizosaccharomyces pombe; assay: Inhibitive ratio of growth metabolism of Schizosaccharomyces pombe ACCC 20047 at 160 mg/L at 32 degC by TAM air microcalorimetry (reference value: 0%); assay type: functional; method in brief: as §2
[24] = test system: K562; assay: Inhibitive ratio of growth metabolism of human K562 cells at 2 mg/L at 37 degC by TAM air microcalorimetry (reference value: 0%); assay type: functional; method in brief: as §1
[25] = test system: Schizosaccharomyces pombe; assay: Inhibitive ratio of growth metabolism of Schizosaccharomyces pombe ACCC 20047 at 320 mg/L at 32 degC by TAM air microcalorimetry (reference value: 0%); assay type: functional; method in brief: as §2
[26] = test system: K562; assay: Induction of late apoptosis in human K562 cells assessed as cell membrane structural changes, smaller nuclear size, chromatin assembly under nuclear envelope, clear nuclear membrane structure, lipid droplets in cytoplasm, protruded cell surface with red nucleus at 4 to 6 mg/L after 12 to 24 hrs by propidium iodide staining based fluorescence microscopy; assay type: functional
Method in brief: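 K562 groups at 0, 4.0 and 6.0 mg/L were held 12, 18 or 24 h at 37 °C in 5% CO2. Cells (1 mL) were collected, washed three times in PBS, stained with propidium iodide for 5 min in the dark and washed. Morphology of membrane, nucleus, chromatin and cytoplasm was scored against untreated controls.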

[27] = test system: Schizosaccharomyces pombe; assay: Inhibition of growth metabolism of Schizosaccharomyces pombe ACCC 20047 assessed as growth rate constant at 160 mg/L at 32 degC by TAM air microcalorimetry; assay type: functional; method in brief: as §2
[28] = test system: Schizosaccharomyces pombe; assay: Inhibitive ratio of growth metabolism of Schizosaccharomyces pombe ACCC 20047 at 80 mg/L at 32 degC by TAM air microcalorimetry (reference value: 0%); assay type: functional; method in brief: as §2
[29] = test system: Schizosaccharomyces pombe; assay: Inhibitive ratio of growth metabolism of Schizosaccharomyces pombe ACCC 20047 at 240 mg/L at 32 degC by TAM air microcalorimetry (reference value: 0%); assay type: functional; method in brief: as §2
[30] = test system: Schizosaccharomyces pombe; assay: Inhibitive ratio of growth metabolism of Schizosaccharomyces pombe ACCC 20047 at 20 mg/L at 32 degC by TAM air microcalorimetry (reference value: 0%); assay type: functional; method in brief: as §2
[31] = test system: K562; assay: Induction of apoptosis in human K562 cells assessed as mitochondrial transmembrane potential at 6 mg/L after 24 hrs by Rh123 staining based fluorescence spectrophotometer analysis (reference value: 277.9 +/-1.4%)
[32] = test system: K562; assay: Inhibitive ratio of growth metabolism of human K562 cells at 6 mg/L at 37 degC by TAM air microcalorimetry (reference value: 0%); assay type: functional; method in brief: as §1
[33] = test system: Schizosaccharomyces pombe; assay: Inhibition of growth metabolism of Schizosaccharomyces pombe ACCC 20047 assessed as growth rate constant at 20 mg/L at 32 degC by TAM air microcalorimetry; assay type: functional; method in brief: as §2
[34] = test system: K562; assay: Induction of apoptosis in human K562 cells assessed as mitochondrial transmembrane potential at 4 mg/L after 12 hrs by Rh123 staining based fluorescence spectrophotometer analysis (reference value: 668.2 +/-0.8%); assay type: functional
[35] = test system: K562; assay: Inhibition of growth metabolism of human K562 cells assessed as growth rate constant at 6 mg/L at 37 degC by TAM air microcalorimetry; assay type: functional; method in brief: as §1

IC50 [18]: 5.87 µg/mL (≈ 16.4 µM)
SMILES: COc1ccc(C[C@@H](C)[C@@H](C)Cc2ccc(OC)c(OC)c2)cc1OC [TERAMEPROCOL]
Activity [1]: 3.9762 ×10⁻⁴ /min | Activity [2]: 615.3% | Activity [3]: 0.00407 min⁻¹ | Activity [4]: 4.4342 ×10⁻⁴ /min | inhibition at 4 µg/mL [5]: 5.06% | Activity [6]: 168% | Activity [7]: 0.00245 min⁻¹ | inhibition at 40 µg/mL [8]: 8.13% | inhibition at 8 µg/mL [9]: 79.6% | Activity [10]: 4.7239 ×10⁻⁴ /min | IC50 [11]: 330 µg/mL (≈ 921 µM) | Activity [12]: 0.00425 min⁻¹ | Activity [13]: 0.00143 min⁻¹ | Activity [14]: 0.00322 min⁻¹ | Activity [15]: 477.8% | Activity [16]: 2.7992 ×10⁻⁴ /min | Activity [17]: 331.5% | inhibition at 3 µg/mL [19]: -5.88% | Activity [20]: 8.5275 ×10⁻⁵ /min | inhibition at 380 µg/mL [21]: 67.7% | inhibition at 5 µg/mL [22]: 33.2% | inhibition at 160 µg/mL [23]: 11.5% | inhibition at 2 µg/mL [24]: -12.8% | inhibition at 320 µg/mL [25]: 44.7% | Activity [26]: Active | Activity [27]: 0.00392 min⁻¹ | inhibition at 80 µg/mL [28]: 4.06% | inhibition at 240 µg/mL [29]: 27.3% | inhibition at 20 µg/mL [30]: 9.48% | Activity [31]: 170.7% | inhibition at 6 µg/mL [32]: 52.9% | Activity [33]: 0.00401 min⁻¹ | Activity [34]: 597.2% | Activity [35]: 1.9712 ×10⁻⁴ /min
